Calls of active or inactive are those of the source. No cut-off for these calls is given here.

In data set [1] the target is NACHT, LRR and PYD domains-containing protein 3 (Homo sapiens) (UniProt Q96P20). Briefly: Inhibition of NLRP3 in human THP-1cells assessed as increase in thermal stability at 100 uM by cellular thermal shift assay.
For data set [2], the system named is THP-1. Briefly: Effect on IL-1beta expression in LPS-stimulated human THP-1 cells at 1 uM preincubated for 40 mins followed by LPS stimulation and measured after 3 hrs by Western blot analysis. The data set is classed as functional, cell-based. The conditions noted are these: time 220.0 min. The gist of the method: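 THP-1 cells were given compound for 40 min, then primed with LPS for 3 h. Medium supernatant was analysed for TNF-α. Cell extracts were immunoblotted for pro-IL-1β and NLRP3.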
In general terms: A western blot detects proteins with antibodies after separation by electrophoresis.

In data set [3] the test system is THP-1. Description: Cytotoxicity against human THP-1 cells assessed as reduction in cell viability at 0.05 to 6.4 uM measured after 90 mins by CCK8 assay. The data set is classed as cell-based. To be noted: thp-1, 1.5 h, dose 0.05-6.4 µM. The gist of the method:
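THP-1 cells preincubated with compound (0.05–6.4 μM) for 1.5 h; viability read by CCK8 assay.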

Data set [4] deals with T1, Interferon-inducible protein AIM2 (Homo sapiens) (UniProt O14862).
T1 sequence (whole entry): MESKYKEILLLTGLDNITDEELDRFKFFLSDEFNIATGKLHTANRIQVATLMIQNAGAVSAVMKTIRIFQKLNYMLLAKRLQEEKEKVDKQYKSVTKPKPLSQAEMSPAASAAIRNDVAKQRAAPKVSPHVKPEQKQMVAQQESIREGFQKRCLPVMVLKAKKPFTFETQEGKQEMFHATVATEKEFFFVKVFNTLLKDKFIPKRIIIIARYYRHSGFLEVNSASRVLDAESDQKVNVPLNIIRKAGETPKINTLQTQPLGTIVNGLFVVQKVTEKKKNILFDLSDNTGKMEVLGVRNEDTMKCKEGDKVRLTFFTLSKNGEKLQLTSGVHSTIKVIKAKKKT
Description: Inhibition of AIM2 inflammasome activation in LPS-induced human THP-1 cells at 3 to 5uM for 40 mins followed by […] stimulation for 6 h by ELISA. The data set is classed as cell-based.

The nature of data set [5]: Cmax in Sprague-Dawley rat at 10 mg/kg, iv measured up to 24 hrs by LC-MS/MS analysis. The data set is classed as ADME, organism-based. Further details: route intravenous, dose 10 mg/kg, time <=24. To be noted: in vivo. Put shortly:
(§1)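 Single doses given intravenously (10 mg/kg) or orally (10, 30, 90 mg/kg); plasma levels quantified by LC/MS/MS at multiple time points. Parameters reported as mean values: AUC0–t, CL, Cmax, T1/2, Tmax, and %F based on AUC.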

Data set [6] can be described thus: Half life in Sprague-Dawley rat at 30 mg/kg, po measured up to 24 hrs by LC-MS/MS analysis. The data set is classed as ADME, organism-based. The conditions noted are these: in vivo. Put shortly: as §1
A short description of data set [7]: Half life in Sprague-Dawley rat at 10 mg/kg, po measured up to 24 hrs by LC-MS/MS analysis. To be noted: in vivo. The data set is classed as ADME, organism-based. The gist of the method:
as §1

The subject of data set [8] is Spleen. Description: Downregulation of IL-1beta level in spleen of LPS treated C57BL/6J mouse at 10 mg/kg, iv measured after 6 hrs by ELISA. For orientation: ELISA stands for enzyme-linked immunosorbent assay.
Data set [9] relates to THP-1. Description: Antiinflammatory activity in human THP-1 cells assessed as inhibition of LPS/nigericin-induced IL-1beta secretion in LPS stimulation followed by pretreatment for 40 min before induced with nigericin for 40 min measured by western blot analysis. To be noted: time 80.0 min. The data set is classed as functional, cell-based. Put shortly: (§2)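 PMA-differentiated THP-1 cells were primed with LPS, exposed to graded compound doses for 40 min, then given nigericin for 40 min. Supernatants were immunoblotted for IL-1β and caspase-1. Cell extracts were immunoblotted for NLRP3, pro-IL-1β and pro-caspase-1.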

Data set [10] deals with NACHT, LRR and PYD domains-containing protein 3 (Homo sapiens) (UniProt Q96P20). Description: Inhibition of NLRP3 inflammasome activation in LPS/nigericin-treated human THP-1 cells assessed as LPS-induced IL-1beta secretion in LPS stimulation followed by pretreatment for 40 min before induced with nigericin for 40 min measured by western blot analysis. The data set is classed as cell-based. To be noted: time 80.0 min. Put shortly: as §2

The nature of data set [11]: Tmax in Sprague-Dawley rat at 30 mg/kg, po measured up to 24 hrs by LC-MS/MS analysis. The data set is classed as ADME, organism-based. To be noted: in vivo. The gist of the method: as §1
The subject of data set [12] is THP-1. Description: Antiinflammatory activity in human THP-1 cells assessed as inhibition of LPS-induced IL-1beta secretion in LPS stimulation for 3 hrs followed by pretreatment at 2uM for 40 min before induced with nigericin for 40 min measured by ELISA. The data set is classed as functional. The conditions noted are these: THP-1, 1.333 h, time 80 min. Put shortly: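 THP-1 cells (2 × 10^5 cells/mL) differentiated with PMA (100 ng/mL) for 24 h. Next day, primed with LPS (1 μg/mL) for 3 h, then compound for 40 min, then nigericin (10 μM) for 40 min. IL-1β in supernatant measured by ELISA; % inhibition as mean ± SD of three independent experiments. The single-concentration screen used 2 μM.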

Data set [13] in a line: AUC (0 to t) in Sprague-Dawley rat at 30 mg/kg, po measured up to 24 hrs by LC-MS/MS analysis. The data set is classed as ADME, organism-based. Further details: route oral, dose 30 mg/kg, time <=24. To be noted: in vivo. Put shortly:
as §1

NACHT, LRR and PYD domains-containing protein 3 (Homo sapiens), sequence (Q96P20 whole entry, the tested form may be a part): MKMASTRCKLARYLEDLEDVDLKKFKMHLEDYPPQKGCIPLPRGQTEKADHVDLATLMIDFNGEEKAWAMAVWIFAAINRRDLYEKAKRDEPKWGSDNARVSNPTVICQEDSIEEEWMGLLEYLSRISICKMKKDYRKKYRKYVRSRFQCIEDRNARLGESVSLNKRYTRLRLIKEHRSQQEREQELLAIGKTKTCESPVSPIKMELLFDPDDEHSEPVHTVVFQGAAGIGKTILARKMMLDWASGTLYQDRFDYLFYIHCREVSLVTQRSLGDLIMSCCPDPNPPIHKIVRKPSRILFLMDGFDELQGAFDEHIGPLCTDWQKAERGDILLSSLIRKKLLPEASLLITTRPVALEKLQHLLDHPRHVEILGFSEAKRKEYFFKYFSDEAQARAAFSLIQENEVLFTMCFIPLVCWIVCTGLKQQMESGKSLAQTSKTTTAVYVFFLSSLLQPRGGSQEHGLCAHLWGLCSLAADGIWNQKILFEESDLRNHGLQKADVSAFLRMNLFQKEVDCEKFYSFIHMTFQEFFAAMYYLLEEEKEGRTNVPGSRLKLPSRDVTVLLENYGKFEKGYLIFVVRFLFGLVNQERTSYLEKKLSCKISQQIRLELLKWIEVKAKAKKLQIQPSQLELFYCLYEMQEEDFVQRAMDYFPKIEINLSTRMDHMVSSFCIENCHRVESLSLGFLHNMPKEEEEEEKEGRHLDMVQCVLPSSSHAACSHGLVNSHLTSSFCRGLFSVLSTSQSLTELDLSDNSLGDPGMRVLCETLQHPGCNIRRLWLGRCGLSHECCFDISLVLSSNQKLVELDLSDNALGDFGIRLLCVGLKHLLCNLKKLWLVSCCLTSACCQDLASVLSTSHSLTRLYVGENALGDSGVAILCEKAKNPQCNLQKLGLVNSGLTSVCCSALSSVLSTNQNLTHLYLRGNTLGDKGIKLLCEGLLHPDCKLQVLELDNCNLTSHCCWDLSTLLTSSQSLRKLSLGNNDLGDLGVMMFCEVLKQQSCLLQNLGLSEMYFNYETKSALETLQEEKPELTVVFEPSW

Regarding `COc1cc(/C=C/C(=O)c2ccc(F)cc2)c(OC)cc1Br`, the inhibition entry in data set [1] was “Active”. For the same molecule, in data set [2], the outcome was inactive. Besides, the Activity entry in [3] is “Non-Toxic”; in data set [9], “Dose-Dependent Effect”. For the same molecule, the inhibition entry in data set [4] was “Dose-Dependent Effect”. The highest level in data set [5] (Cmax) was 82 ng/mL. For the same molecule, the half-life was 7.92 h in data set [6] and 7.43 h in data set [7]. In addition, the outcome in data set [8] was Active. The inhibition entry in [10] was “inactive”. For the same molecule, the Tmax in data set [11] turned out to be 1.26 h. In addition, the inhibition at 2 µM in [12] stood at 108%. In addition, the AUC(0-t) at 24 h in data set [13] turned out to be 15.8 ng·h/mL.

What is called inhibition is the relative decrease from the control value, in per cent. What is called Cmax is the highest concentration seen after dosing. Usually half-life stands for the time in which the quantity being followed falls by half. Read a low half-life as rapid decline. A word on the Tmax: it is the time from dosing to the highest level. What is called AUC(0-t) is exposure summed from dosing to a finite time, without extrapolation to infinity. A high value points to high exposure.

(Values after ChEMBL document CHEMBL5036380, “New Highly Potent NLRP3 Inhibitors: Furanochalcone Velutone F Analogues” (ACS Med Chem Lett, 2022).)
